For ten compounds, IC50 and Ki results are on record in ChEMBL document CHEMBL1126834, “Chemistry, binding affinities, and behavioral properties of a new class of "antineophobic" mitochondrial DBI receptor complex (mDRC) ligands” (J Med Chem, 1993).

In experiment [1] the target is Opioid receptor (Rattus norvegicus, UniProt P33533+P34975+P33535). Description: Inhibition of [3H]naxolone binding to opiate receptors in rat brain. It is filed as tissue-based.
Experiment [2] in a line: Inhibitory activity by measuring its ability to displace [3H]spiperone from dopamine or serotonin 5-HT-1 receptors in rat brain. It is filed as tissue-based.
The nature of experiment [3]: Tested for inhibitory activity by measuring its ability to displace [3H]AMPA from glutamate (non-NMDA) receptor in rat brain. It is filed as tissue-based.
Experiment [4] concerns the target Serotonin 2 (5-HT2) receptor (Rattus norvegicus). Description: Inhibitory activity by measuring its ability to displace [3H]ketanserin from serotonin receptor in rat brain.
The target in experiment [5] is GABA-A receptor; anion channel. Nature of the experiment: Inhibitory activity at GABA A receptor, measured by the ability to displace [3H]zolpidem from GABA A receptor in rat brain. The experiment is classed as tissue-based.
Experiment [6] can be described thus: Inhibitory activity at GABA B receptor, measured by the ability to displace [3H]baclofen from GABA B receptor in rat brain. The experiment is classed as tissue-based.
The target in experiment [7] is Adrenergic receptor alpha. Description: Inhibitory activity by measuring its ability to displace [3H]WB-4101 from alpha-adrenergic receptor in rat brain. It is filed as tissue-based.
Experiment [8] concerns the target T1, Gastrin/cholecystokinin type B receptor (Rattus norvegicus, UniProt P30553).
T1 sequence (P30553 whole entry): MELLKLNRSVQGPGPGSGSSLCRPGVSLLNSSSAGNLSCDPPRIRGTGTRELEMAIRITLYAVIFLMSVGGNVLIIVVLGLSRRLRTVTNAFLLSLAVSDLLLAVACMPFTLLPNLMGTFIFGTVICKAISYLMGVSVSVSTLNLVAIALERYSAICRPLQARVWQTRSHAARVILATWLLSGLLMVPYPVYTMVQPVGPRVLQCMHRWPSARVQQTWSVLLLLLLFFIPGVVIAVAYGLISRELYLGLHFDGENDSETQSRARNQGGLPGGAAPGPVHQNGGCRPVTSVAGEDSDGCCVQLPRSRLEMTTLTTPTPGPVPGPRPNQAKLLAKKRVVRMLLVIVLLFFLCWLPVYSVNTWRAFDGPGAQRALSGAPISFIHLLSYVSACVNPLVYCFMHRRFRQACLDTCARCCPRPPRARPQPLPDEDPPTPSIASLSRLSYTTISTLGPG
Description: Inhibitory activity by measuring its ability to displace [3H]L-365260 from cholecystokinin receptor in rat brain. It is filed as tissue-based.

Experiment [9] addresses Adrenergic receptor alpha. Nature of the experiment: Inhibitory activity by measuring its ability to displace [3H]clonidine from alpha-adrenergic receptor in rat brain. It is filed as tissue-based.
Experiment [10] addresses Cannabinoid receptor 1 (Rattus norvegicus, UniProt P20272). Nature of the experiment: Inhibitory activity, measured by displacement [3H]CP-55940 from cannabinoid receptor (CB1) in rat brain. The experiment is classed as tissue-based.
Experiment [11] has as its target GABA-A receptor; anion channel. Nature of the experiment: Inhibitory activity at GABA A receptor, measured by the ability to displace [35S]TBPS from GABA A receptor in rat brain. The experiment is classed as tissue-based.
Experiment [12] can be described thus: Inhibitory activity by measuring its ability to displace [3H]glycine from glycine receptor in rat brain. The experiment is classed as tissue-based.
For experiment [13], the target named is GABA-A receptor; anion channel. Nature of the experiment: Inhibitory activity at GABA A receptor, measured by the ability to displace [3H]flumazenil from GABA A receptor in rat brain. It is filed as tissue-based.
Experiment [14] deals with Adrenergic receptor beta (Rattus norvegicus, UniProt P18090+P10608+P26255). Description: Inhibitory activity by measuring its ability to displace [125I]pindolol from beta-adrenergic receptor in rat brain. It is filed as tissue-based.
Experiment [15] addresses Glutamate NMDA receptor. Nature of the experiment: Inhibitory activity by measuring its ability to displace [3H]-MK-801 from glutamate(NMDA) receptor in rat brain. The experiment is classed as tissue-based.
Experiment [16] deals with GABA-A receptor; anion channel. Description: Inhibitory activity at GABA A receptor, measured by the ability to displace [3H]GABA from GABA A receptor in rat brain. The experiment is classed as tissue-based.
Experiment [17] concerns the target Translocator protein (Rattus norvegicus, UniProt P16257). Description: Binding affinity against mitochondrial DBI complex (peripheral benzodiazepine receptor) using primary cultures of glial cells. The procedure, abridged:
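Glia from cerebella of 8-day-old Sprague–Dawley rat pups, trypsin-dissociated and grown 14 days (~95% astroglia). Cells lysed in 50 mM Hepes pH 7.4, 4 μg protein per tube. Incubated with [3H]4'-chlorodiazepam and competitor for 90 min at 4 °C, then filtered. Nonspecific binding defined with 10 μM 4'-chlorodiazepam. Triplicate competition curves; IC50 by nonlinear regression, converted to Ki (Bylund–Yamamura).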

The target of experiment [18] is Sigma receptor (Rattus norvegicus). Nature of the experiment: Tested for inhibitory activity by measuring its ability to displace [3H]3-PPP from sigma receptor in rat brain.

Translocator protein, sequence (P16257 whole entry, looked up): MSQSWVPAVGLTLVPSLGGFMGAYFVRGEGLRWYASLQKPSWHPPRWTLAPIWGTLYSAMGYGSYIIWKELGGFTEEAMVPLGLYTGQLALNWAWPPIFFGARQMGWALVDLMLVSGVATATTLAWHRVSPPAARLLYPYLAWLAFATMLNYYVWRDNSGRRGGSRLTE
Cannabinoid receptor 1, sequence (P20272 whole entry): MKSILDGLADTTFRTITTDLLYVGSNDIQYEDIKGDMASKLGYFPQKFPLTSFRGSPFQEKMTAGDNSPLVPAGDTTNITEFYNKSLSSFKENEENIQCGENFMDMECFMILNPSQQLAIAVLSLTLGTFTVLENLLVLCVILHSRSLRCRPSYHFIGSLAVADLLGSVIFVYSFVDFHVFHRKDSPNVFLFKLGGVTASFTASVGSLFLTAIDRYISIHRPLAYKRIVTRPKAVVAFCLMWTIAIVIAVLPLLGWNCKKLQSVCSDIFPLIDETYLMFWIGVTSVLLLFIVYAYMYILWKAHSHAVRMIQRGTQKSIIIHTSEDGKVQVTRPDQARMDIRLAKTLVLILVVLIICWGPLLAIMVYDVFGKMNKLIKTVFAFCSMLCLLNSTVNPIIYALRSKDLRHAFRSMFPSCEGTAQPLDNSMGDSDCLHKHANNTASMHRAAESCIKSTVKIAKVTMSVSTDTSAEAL

For the compound `CCCCCCNC(=O)Cc1c(-c2ccccc2)[nH]c2ccccc12`, the half-maximal inhibitory concentration (IC50) in experiment [1], in [2], in experiment [3], in [4], in [5] and in experiment [6] was over 1000 nM each time. For the same compound, the half-inhibitory concentration (IC50) in experiment [7], in [8], in experiment [9], in experiment [10], in experiment [11] and in experiment [12] was over 1000 nM each time. The IC50 in experiment [13], in [14], in [15], in experiment [16] and in experiment [18] was over 1000 nM in each case. Moreover, in experiment [17], the Ki is 96 nM.

Turning to `CCCN(CCC)C(=O)Cc1c(-c2ccc(I)cc2)[nH]c2ccccc12`, the concentration for half-maximal inhibition (IC50) in experiment [1], in experiment [2], in [3], in experiment [4], in experiment [5] and in experiment [6] was over 1000 nM in each case. The half-maximal inhibitory concentration (IC50) in experiment [7], in experiment [8], in [9], in experiment [10], in experiment [11] and in [12] was over 1000 nM each time. Also, the IC50 in [13], in experiment [14], in [15], in experiment [16] and in [18] was over 1000 nM throughout. In experiment [17], this compound displayed a Ki of 216 nM.

Regarding `c1ccc(-c2[nH]c3ccccc3c2CC2=NCCN2)cc1`, the half-inhibitory concentration (IC50) in experiment [1], in experiment [2], in experiment [3], in experiment [4], in [5] and in experiment [6] was over 1000 nM each time. Besides, the IC50 in [7], in experiment [8], in experiment [9], in experiment [10], in [11] and in [12] was over 1000 nM throughout. The IC50 in experiment [13], in experiment [14], in experiment [15], in [16] and in experiment [18] was over 1000 nM throughout.

Take `O=C1Cc2c(-c3ccccc3)[nH]c3cccc(c23)N1`: the half-inhibitory concentration (IC50) in experiment [1], in experiment [2], in experiment [3], in experiment [4], in experiment [5] and in experiment [6] was over 1000 nM throughout. The IC50 in [7], in experiment [8], in [9], in experiment [10], in [11] and in experiment [12] was over 1000 nM in each case. Moreover, the IC50 in experiment [13], in experiment [14], in experiment [15], in experiment [16] and in [18] was over 1000 nM in each case.

For `CCCN(CCC)C(=O)Cc1c(-c2cccs2)[nH]c2ccc(Cl)cc12`, the IC50 in experiment [2], in experiment [3], in experiment [5], in experiment [6], in experiment [7] and in experiment [8] was over 1000 nM in each case. In addition, the half-maximal inhibitory concentration (IC50) in [9], in experiment [10], in experiment [11], in [12], in experiment [13] and in [14] was over 1000 nM throughout. In addition, the half-inhibitory concentration (IC50) in experiment [15] and in experiment [16] was over 1000 nM throughout. In experiment [17], the Ki was 78 nM.

In the case of `CCCN(CCC)C(=O)Cc1c(-c2ccc(C)cc2)[nH]c2ccc(C)cc12`, the IC50 in [2], in [3], in [5], in [6], in [7] and in experiment [8] was over 1000 nM in each case. Also, the IC50 in experiment [9], in experiment [10], in experiment [11], in experiment [12], in [13] and in [14] was over 1000 nM in each case. Moreover, the IC50 in experiment [15] and in experiment [16] was over 1000 nM in each case. Besides, in experiment [17], the affinity, expressed as Ki, was 66 nM.

Take `CCCN(CCC)C(=O)Cc1c(-c2cccs2)[nH]c2ccccc12`: the half-inhibitory concentration (IC50) in experiment [2], in experiment [3], in experiment [5], in [6], in experiment [7] and in experiment [8] was over 1000 nM each time. The IC50 in experiment [9], in experiment [10], in experiment [11], in experiment [12], in [13] and in experiment [14] was over 1000 nM throughout. For the same compound, the half-inhibitory concentration (IC50) in experiment [15] and in experiment [16] was over 1000 nM in each case. The compound also returned an inhibition constant (Ki) in experiment [17] of 304 nM.

In the case of `CCCN(CCC)C(=O)C(C)c1c(-c2ccc(Cl)cc2)[nH]c2ccccc12` (stereo not given), the concentration for half-maximal inhibition (IC50) in experiment [2], in experiment [3], in experiment [5], in experiment [6], in [7] and in experiment [8] was over 1000 nM each time. Further, the IC50 in experiment [9], in [10], in experiment [11], in experiment [12], in experiment [13] and in [14] was over 1000 nM each time. In addition, the concentration for half-maximal inhibition (IC50) in [15] and in [16] was over 1000 nM each time. The same compound returned an inhibition constant (Ki) in experiment [17] of 800 nM.

Regarding `O=C(Cc1c(-c2ccc(F)cc2)[nH]c2ccccc12)Nc1ccccc1Br`, the concentration for half-maximal inhibition (IC50) in [2], in [3], in experiment [5], in experiment [6], in [7] and in experiment [8] was over 1000 nM in each case. The half-maximal inhibitory concentration (IC50) in experiment [9], in [10], in experiment [11], in experiment [12], in experiment [13] and in experiment [14] was over 1000 nM in each case. Also, the IC50 in experiment [15] and in experiment [16] was over 1000 nM throughout. This compound also had an inhibition constant Ki in experiment [17] of 476 nM.

In the case of `CCCN(CCC)C(=O)Cc1c(-c2ccc(Cl)cc2)[nH]c2ccccc12`, the IC50 in experiment [2], in experiment [3], in experiment [5], in experiment [6], in experiment [7] and in experiment [8] was over 1000 nM throughout. Further, the 50% inhibitory concentration (IC50) in experiment [9], in experiment [10], in [11], in experiment [12], in experiment [13] and in experiment [14] was over 1000 nM throughout. Moreover, the IC50 in experiment [15] and in experiment [16] was over 1000 nM throughout. The compound further came in with an inhibition constant (Ki) in experiment [17] of 66 nM.
